# Screens deposited in PubChem BioAssay by The Scripps Research Institute Molecular Screening Center.
# Rows were chosen to be rich in hits. Some 3% of all compounds tested hit in one or more screens of this group.
# NPY1 pot ag = potentiators or agonists of human neuropeptide Y receptor Y1. P25929. NPY-Y1 expressing cells, potentiator/agonist activation. activation, % at 3.6 µM. actives 0.37% (n = 220,000). AID 1304; in the data active = activation above about 33%, passing the limit was not always enough;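 also: cells stimulated with NPY at EC10 then isoproterenol at EC100; 0% = low agonist plus stimulus and 100% = saturating agonist plus stimulus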
# Hsp70 act = Hsp70 transcriptional activation, primary screen | HeLa Hsp70 promoter luciferase reporter, luminescence; scaled: vehicle 0, proteasome-inhibitor control 100% | actives 0.04% (n = 200,000) | activation, % at 10 µM | AID 1203;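 active = activation above the mean across all tested compounds plus 3 SD, cutoff set per campaign, cut at about 5.5% in these data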;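 also: 100% = MG132 at 30 µM as the positive control and 0% = DMSO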
# NPY-Y2 PAM-ag = human NPY-Y2 potentiation or agonism, primary screen; P49146; cells expressing NPY-Y2, potentiator/agonist read-out; activation, % at 3.6 µM; actives 0.45% (n = 220,000); AID 1359; in the data active = activation above about 27%;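 also: cells stimulated with NPY near EC25 plus isoproterenol at EC100; 0% = vehicle plus submaximal agonist and 100% = vehicle plus saturating agonist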
# NPY Y1 blocker = blocks the human neuropeptide Y Y1 receptor | HEK293-CNG Y1 cells, membrane potential fluorescence; NPY at EC95, then isoproterenol | actives 1% (n = 200,000) | P25929 | inhibition, % at 3.6 µM;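 active = inhibition above the campaign mean inhibition of all tested compounds plus 3 SD, cut at about 20% in these data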;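 also: 0% = DMSO wells given NPY plus isoproterenol and 100% = isoproterenol alone without NPY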
#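 Test system – HEK293 Y1/CNG channel cell line · Also added – NPY agonist 25 nM, then isoproterenol 1 µM plus Ro 20-1724 25 µM · Compound dosing – one concentration, 3.6 µM, in 0.4% DMSO · Schedule – compound incubation 1 h at room temperature, readout 45 min post-stimulation · Technique – fluorescence, membrane potential probe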
# Wee1 degr inh = blocks degradation of human Wee1 kinase | P30291 | HeLa Luc-Wee1K328M stability, luciferase luminescence; 100% = proteasome inhibitor MG132 effect | reporter increase, % at 5 µM | actives 1.2% (n = 220,000);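 active = activation above the mean of all tested compounds plus 3 SD, set per screening run, cut at about 8.8% in these data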;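 also: cells exposed to compound for 20 h before luminescence read; 0% = DMSO alone and 100% = MG132 at 30 µM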
# Target sequence (P30291 whole entry K328M): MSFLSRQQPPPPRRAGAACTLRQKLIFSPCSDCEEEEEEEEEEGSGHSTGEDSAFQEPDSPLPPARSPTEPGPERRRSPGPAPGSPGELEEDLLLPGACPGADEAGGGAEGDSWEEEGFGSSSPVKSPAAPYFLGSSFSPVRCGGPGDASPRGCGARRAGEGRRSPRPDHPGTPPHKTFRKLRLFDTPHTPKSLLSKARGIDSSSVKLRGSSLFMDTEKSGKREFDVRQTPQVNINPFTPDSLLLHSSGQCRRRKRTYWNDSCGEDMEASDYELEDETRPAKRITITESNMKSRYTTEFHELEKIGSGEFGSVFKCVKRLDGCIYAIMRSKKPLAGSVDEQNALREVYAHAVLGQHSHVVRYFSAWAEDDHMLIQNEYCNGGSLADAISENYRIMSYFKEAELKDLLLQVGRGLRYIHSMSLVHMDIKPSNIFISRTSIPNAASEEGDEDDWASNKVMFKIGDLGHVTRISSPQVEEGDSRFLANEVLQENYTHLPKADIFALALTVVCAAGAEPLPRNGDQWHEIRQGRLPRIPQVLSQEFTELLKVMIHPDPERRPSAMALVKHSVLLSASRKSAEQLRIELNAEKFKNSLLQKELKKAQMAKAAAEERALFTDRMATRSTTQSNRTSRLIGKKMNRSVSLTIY
# NPY-Y2 antag = NPY-Y2 (human) receptor antagonism | P49146 | actives 0.99% (n = 140,000) | NPY-Y2 expressing cells, antagonist mode | inhibition, % at 2.7 µM; in the data active = inhibition above about 17%;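 also: 0% = vehicle with agonist challenge and 100% = reference antagonist with challenge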
# Wee1 stab conf = confirmation of human Wee1 degradation inhibitors; HeLa Luc-Wee1K328M degradation, luminescence; vehicle 0%, proteasome-blocked wells 100%; activation, % at 5 µM; actives 4% (n = 1,100); shares compounds with Wee1 degr inh; AID 1410; in the data active = activation above about 8.9%
# * marks the source's active call; other numbers are inactive results; . = no result shown.
SMILES,NPY1 pot ag,Hsp70 act,NPY-Y2 PAM-ag,NPY Y1 blocker,Wee1 degr inh,NPY-Y2 antag,Wee1 stab conf
COc1ccc(NC(=O)CSC2=C(C#N)C(c3ccco3)C3=C(CCCC3=O)N2)c(OC)c1 (stereo not given),4,0,-9,1,0,4,.
CC(C)(C)NC(NC(=O)Cc1ccccc1)C(Cl)(Cl)Cl (stereo not given),14,0,3,0,1,-1,.
Cc1occc1C(=O)N/N=C/C(Br)=C\c1ccccc1,2,.,-6,.,28*,.,5
COc1ccccc1/C=C/C=N/n1c(-c2ccccc2)n[nH]c1=S,3,.,-6,.,1,.,.
Nc1nnc(-c2cccc([N+](=O)[O-])c2)o1,-17,.,12,.,11*,.,2
CCN1c2ccccc2-c2nc3ccccc3n2C1c1ccncc1 (stereo not given),-24,0,-18,10,16*,9,-1
NCCOc1ccccc1OCCN,2,-1,8,6,12*,.,0
O=C(NC(=S)N1CCN(c2nc(-c3ccccc3)cs2)CC1)c1cccnc1,-4,0,13,9,-1,6,.
Cc1nnc(SCC(=O)NCc2ccc(F)cc2)[nH]c1=O,-8,0,-2,5,11*,.,2
Cc1cn2c(nc(=O)c3cccnc32)s1,18,0,7,5,-2,3,.
CCc1cc(CN2CCOCC2)c(NC(=O)c2ccccc2)s1,3,1,-13,-6,1,.,.
CCOC(=O)NC1=NCC(C)S1 (stereo not given),-2,.,-16,.,-2,.,.
CCOC(=O)N1CCN(C(=O)c2cc(-c3ccc(OCC)cc3)nc3ccccc23)CC1,4,0,3,3,12*,5,22*
COc1ccc(-c2nc(NC(=O)c3n[nH]c(=O)c4ccccc34)sc2C)cc1,14,0,3,-2,32*,0,-3
O=C(CSc1nnc(-c2cccs2)o1)N1CCc2ccccc21,-21,0,-17,7,-2,9,.
Cn1c(CN2CCCC2)nc2cc(NC(=O)COc3ccc(Cl)cc3)ccc21,-20,0,6,-1,0,-1,.
Fc1ccc(CSc2ccc(-c3ccco3)nn2)cc1,0,0,4,-5,12*,5,7
COc1ccc(-c2n[nH]c(=S)n2/N=C/C=C/c2ccccc2OC)cc1,-9,0,-10,9,11*,7,7
COc1ccc(-n2nnnc2SCC(=O)Nc2nnn(C)n2)cc1,22,0,1,8,11*,-2,-2
CCc1nc(C)cc2c1sc1ccccc12,-12,.,-40,.,25*,.,1
O=C(Oc1ccc(=O)n(-c2ccccc2)n1)c1cccc(Cl)c1,-6,0,-2,-2,11*,1,3
CCOC(=O)CC(NC(=O)Cn1nnc(-c2ccccc2F)n1)c1ccccc1Cl (stereo not given),13,0,-4,3,-4,.,.
Cc1nc(Nc2ccccc2Cl)sc1C(=O)Nc1ccccc1,-38,0,-6,1,17*,2,2
COc1ccc2cc(CCNC(=O)CC(C)(C)C)c(=O)[nH]c2c1,3,0,-8,3,1,2,.
N#C/C(=C(/O)c1ccco1)c1nc2ccccc2s1,19,0,19,-8,-2,-2,.
SMILES,NPY1 pot ag,Hsp70 act,NPY-Y2 PAM-ag,NPY Y1 blocker,Wee1 degr inh,NPY-Y2 antag,Wee1 stab conf
CC(C)OCCCNC(=O)Nc1cccc2ccccc12,22,0,8,-3,13*,.,0
O=C(C[n+]1ccc(C(=O)N/N=C/c2ccc(Cl)cc2Cl)cc1)c1ccccc1,3,-1,-21,5,13*,1,-6
CN(C)c1nc(N)nc(-c2nc3ccccc3s2)n1,1,0,11,-3,12*,3,1
COc1ccc(N(C(=O)c2cnsn2)C(C(=O)NC2CCCCC2)c2ccncc2)cc1 (stereo not given),-10,0,-9,17,-3,1,.
Cc1cc(C)n(CCN(C)Cc2nc(Cc3ccccc3F)no2)n1,11,0,-7,3,11*,.,0
CCN(CC)S(=O)(=O)c1cc(-c2nn(C)c(=O)c3ccccc23)ccc1C,5,0,2,8,0,3,.
